Calpain2 inh – inhibitors of pig calpain II; purified calpain II, fluorogenic peptide substrate, 30 min; inhibition, % at 16 µM; 0.37% of 220,000 active;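 active = inhibition above about 50%, limit read from the data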
hK5 inh – kallikrein 5 (human) inhibition; inhibition, % at 5 µM; 0.59% of 210,000 active; recombinant hK5, fluorogenic AMC substrate cleavage; Q9Y337;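 active = inhibition of 40% or more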;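 also: 0% = enzyme controls without compound and 100% = no-enzyme blanks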
thrombin 1536 – thrombin (human) inhibition | AID 1046 | inhibition, % at 5 µM | P00734 | alpha-thrombin, Boc-VPR-AMC fluorogenic substrate cleavage | 0.26% of 220,000 active;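 active = inhibition at or above 40%; inactive = inhibition below 40%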;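 also: 0% = enzyme with no compound and 100% = wells without enzyme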
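Assay system: human alpha-thrombin enzyme. Reagent: Boc-VPR-AMC substrate, 15 µM final. Compound dosing: one concentration per compound, 5 µM, with 0.2% DMSO. Incubation: room-temperature reaction. Technique: AMC fluorescence, 355/460 nm. Measure: % inhibition relative to enzyme controls and enzyme-free blanks.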
FXIa inh – inhibitors of human coagulation factor XIa; purified FXIa, Boc-Glu-Ala-Arg-AMC fluorogenic substrate; P03951; 0.14% of 220,000 active; inhibition, % at 5 µM;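 active = inhibition of at least 40%; inactive = inhibition below 40%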;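 also: fluorescence of freed AMC excited at 355 nm; 0% = enzyme without compound and 100% = no enzyme blank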
Furin inh – human furin inhibition; purified furin, fluorogenic substrate cleavage; inhibition, % at 20 µM or 30 µM; 0.061% of 220,000 active; in the data active = inhibition above about 25%
Target sequence (P09958 108-714 limits assumed): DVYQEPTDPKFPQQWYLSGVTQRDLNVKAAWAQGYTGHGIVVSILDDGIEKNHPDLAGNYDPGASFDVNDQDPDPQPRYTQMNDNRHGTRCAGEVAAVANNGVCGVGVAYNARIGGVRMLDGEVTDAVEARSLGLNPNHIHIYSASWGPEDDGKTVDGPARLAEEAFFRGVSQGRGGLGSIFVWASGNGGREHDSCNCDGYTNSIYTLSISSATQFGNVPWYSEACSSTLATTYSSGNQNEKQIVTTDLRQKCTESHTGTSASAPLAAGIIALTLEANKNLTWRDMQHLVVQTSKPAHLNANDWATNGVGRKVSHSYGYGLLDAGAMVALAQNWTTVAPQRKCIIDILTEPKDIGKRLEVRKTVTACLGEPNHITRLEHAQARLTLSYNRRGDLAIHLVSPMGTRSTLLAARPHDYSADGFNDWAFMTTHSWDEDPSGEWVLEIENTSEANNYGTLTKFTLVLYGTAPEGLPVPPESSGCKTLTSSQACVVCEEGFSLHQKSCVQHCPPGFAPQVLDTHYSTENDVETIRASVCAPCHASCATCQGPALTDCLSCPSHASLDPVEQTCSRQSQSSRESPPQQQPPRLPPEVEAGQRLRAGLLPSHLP
FXIIa inh 1536 – inhibitors of human coagulation factor XIIa; 0.3% of 220,000 active; purified FXIIa, Boc-QGR-AMC fluorogenic substrate, 2 h; AID 800; inhibition, % at 5 µM; P00748; in the data active = inhibition above about 40%;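 also: 0% = enzyme with no compound and 100% = blank without enzyme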
Starred values were filed as active, the others as inactive; i = inactive; . = no result shown. Rows were chosen to be rich in hits. Some 1.4% of all compounds tested hit in one or more screens of this group.

SMILES | Calpain2 inh | hK5 inh | thrombin 1536 | FXIa inh | Furin inh | FXIIa inh 1536
Cc1cccc(NC(=O)C2CCCN2S(=O)(=O)c2ccc3c(c2)n(C)c(=O)c(=O)n3C)c1 (centres undefined) | -15 | -6 | 0 | 3 | -14 | 8
COc1ccc(C(=O)Nc2ccccc2C(=O)O)cc1Cl | 20 | 47* | 24 | 12 | 3 | 28
Cc1ccc(CCNC(=O)C2CCCN(C(=O)c3cc4sccc4n3C)C2)cc1 (centres undefined) | 35 | 47* | 28 | 9 | -26 | 7
CCC(=O)N1CCN(CCN=CC2=C(O)CC(C)(C)CC2=O)CC1 | 13 | 40* | 17 | 10 | -15 | -9
COc1ccccc1CC(=O)NCc1csc(-c2cccs2)n1 | 6 | 9 | 11 | 47* | -3 | 45*
COc1ccc(N(CC(=O)NCc2cccs2)S(=O)(=O)c2c(C)n[nH]c2C)cc1 | 22 | 0 | -3 | -5 | -18 | -11
CC(C)OP(=O)(OC(C)C)C(Nc1ccccc1)c1ccc2c(c1)OCO2 (centres undefined) | 21 | -3 | 17 | -6 | -9 | -2
O=C(CSc1nc(O)c(C2CCCCC2)c(=O)[nH]1)Nc1ccc(Cl)cc1 | -22 | 1 | 2 | 2 | -18 | 14
Cn1c(=O)cc(OCCCC(=O)NC2CCCC2)c2ccccc21 | 4 | 70* | 17 | 17 | -8 | 23
CO/C([O-])=N/c1c[n+](-c2ccc(C)cc2)no1 | -13 | -7 | 2 | -2 | -18 | 4
Cc1cc([N+](=O)[O-])ccc1NC(=S)NC(=O)Cc1ccccc1 | -7 | 12 | 2 | 3 | -10 | 13
COc1ccc(/C(O)=C2/C(=O)C(=O)N(CC3CCCO3)C2c2cccc(O)c2)cc1 (centres undefined) | -24 | 4 | -2 | -4 | -3 | 4
O=C(Cn1ncc2c(=O)oc3ccccc3c21)Nc1nc2ccccc2s1 | -7 | 0 | -4 | -9 | 25* | -7
Cn1cc(-c2nnc(-c3ccccc3)o2)c2ccccc21 | i | 87* | 1 | -11 | -23 | -15
O=C(CSc1ccc2nnc(-c3ccncc3)n2n1)Nc1nccs1 | 65* | -2 | -5 | -4 | -21 | 7
COc1ccc(-c2ccc(C#N)c(SCC(=O)NCCc3ccccc3)n2)cc1OC | -354 | -18 | 56* | -17 | -41 | -43
Cc1ccc2c(c1)CCCN2C(=O)c1ccc2c(c1)OCO2 | 50* | -15 | 7 | 7 | -19 | 6
CSc1ccccc1NC(=O)CN(c1cccc(C)c1)S(C)(=O)=O | -10 | -24 | -3 | -4 | -21 | 2
CCOc1cc(NC(=S)NCCCN2CCOCC2)c(OCC)cc1NC(=O)c1ccc(C)cc1 | -56 | 41* | 14 | 27 | 2 | 52*
Cc1ccc(N/N=C2\CCS(=O)(=O)c3sccc32)cc1 | 54* | 6 | -5 | 1 | -21 | 8
NC(=O)c1c(NC(=O)C2CCCO2)sc2c1CCC2 (centres undefined) | 28 | 6 | -1 | 23 | -19 | 50*
O=C(COC(=O)CCc1ccccc1)Nc1ncc(Cl)cc1Cl | 17 | 3 | 42* | 6 | -18 | 17
CCOC(=O)N1CCN(C(=O)C(C)(C)Oc2ccc(Cl)cc2)CC1 | -6 | -8 | 1 | 2 | -27 | 13
Nc1nc(-c2ccc(F)cc2)cc(C(F)(F)F)n1 | -35 | 4 | 0 | 7 | -24 | 17
NNC(=O)CN1C(=O)Nc2ccc(Br)cc2C1c1ccccc1 (centres undefined) | 27 | 42* | 55* | 7 | -15 | 24
SMILES | Calpain2 inh | hK5 inh | thrombin 1536 | FXIa inh | Furin inh | FXIIa inh 1536
Cc1ccccc1NC(=S)NCCc1c[nH]c2ccccc12 | 27 | -14 | 1 | 3 | 3 | 12
Cc1ccc2nc3c(cc(C(=O)NCC4CCCO4)n3C)c(=O)n2c1 (centres undefined) | -440 | -380 | -19 | -16 | -69 | -22
COc1cc(C=O)ccc1Oc1nc(Nc2ccc(F)cc2F)nc(N2CCOCC2)n1 | -39 | 63* | 10 | 27 | 1 | 34
O=C(NNc1ccc(Cl)cc1)c1c(F)cccc1Cl | -15 | 1 | 0 | 2 | -15 | 6
CC12CCC(C(=O)NNc3ccccc3)(OC1=O)C2(C)C (centres undefined) | 17 | 5 | -3 | 3 | -21 | 8
COCCCn1cn[nH]c1=S | 1 | 63* | -8 | 28 | -8 | 22
CCN(CC)CCNc1cc(C)nc2c1C(=O)C(=O)C=C2N1CCCCC1 | 6 | 2 | -6 | -2 | -8 | 10
CN(Cc1cn(C)nc1-c1cccc(Cl)c1)C1CCOCC1 | 15 | 12 | 9 | 8 | 1 | 11
Cc1ccc(NC(=O)CN(C)C(=O)CCCN2C(=O)c3ccccc3C2=O)cc1 | 60* | -12 | -4 | 1 | -19 | -10
Cc1c(Cl)cccc1NC(=S)N(Cc1ccco1)C(C)c1ccccn1 (centres undefined) | 19 | -5 | -5 | -5 | -8 | 3
Cc1ccc(CN=Cc2[nH]c3ccc(Br)c(Cl)c3c2O)cc1 | -64 | 1 | 12 | 5 | -6 | 19
CC1CN(c2nc3ccccn3c(=O)c2/C=C(\C#N)S(=O)(=O)c2ccccc2)CC(C)O1 (centres undefined) | 9 | 1 | 3 | 2 | 31* | 19
O=C(COC(=O)c1ccccc1Br)Nc1ccc(F)cc1 | 17 | 22 | 5 | 35 | -18 | 41*
CCOC(=O)CN(C(=O)CSc1nnc2c(n1)[nH]c1ccccc12)c1ccccc1 | 16 | 11 | 3 | 5 | -12 | 4
COc1cc(OC)cc(C(=O)Nc2ccc3c(c2)COC3=O)c1 | 60* | 7 | 3 | -9 | -20 | 12
COc1ccc(C2C(C#N)=C(N)N(c3cccnc3)C3=C2C(=O)CC(C)(C)C3)cc1OC (centres undefined) | -120 | -1 | 2 | 14 | -14 | 19
Cc1cc(C)c(C#N)c(SCC(=O)NC(C)(C)C)n1 | -13 | -29 | -5 | 2 | -18 | 11
CCOc1ccc(NC(=O)[C@@H](NC(=O)c2ccccc2)[C@@H](C)CC)cc1 | -34 | 2 | -21 | 1 | -6 | -3
Cc1nnc(-c2ccc(Oc3ccc(Br)cc3)c([N+](=O)[O-])c2)o1 | -5 | -16 | -3 | 6 | -18 | 8
COc1cc(S(=O)(=O)N2CCN(C(=O)c3ccccc3F)CC2)c(OC)cc1NC(C)=O | 3 | 47* | 10 | 16 | -22 | 16
CC(=O)n1nc(-c2ccc(C)cc2)nc1NCc1ccco1 | -7 | 6 | 69* | -1 | -22 | 10
N#CC(c1cccc(Cl)c1)c1ccc2c(C(F)(F)F)cc(C(F)(F)F)nc2n1 (centres undefined) | 63* | -10 | -2 | 4 | -19 | 12
COc1ccc2nc(C)cc(C(=O)O)c2c1 | -334 | -41 | -7 | -8 | 7 | 3
